In ChEMBL document CHEMBL5226322, “Harnessing the Role of HDAC6 in Idiopathic Pulmonary Fibrosis: Design, Synthesis, Structural Analysis, and Biological Evaluation of Potent Inhibitors” (J Med Chem, 2021):
In brackets after ≈: the same amount, converted by molar mass. Activity calls are given as the source filed them. The rule behind the calls is not given here.

Assays:
[1] = Metabolic stability in human liver microsome assessed as half life at 5 uM in presence of NADPH incubated up to 60 mins by HPLC analysis; assay type: ADME; conditions: microsomes, 1 h
[2] = Solubility of the compound at pH 7.4 PBS buffer incubated for 24 hrs by HPLC-UV analysis; assay type: physicochemical; conditions: pH 7.4, 24 h
Summary of the method: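 Compound from 10 mM DMSO stock diluted to 250 μM (2.5% DMSO), either in 50 mM acetic acid (pH 3.0) or in 50 mM aqueous PBS (pH 7.4). Shaken 24 h at 25 °C, PTFE-filtered and diluted 1:2. Quantified by RP-18 HPLC-UV at 254 nm against a 250 μM standard in MeCN/water. Run in triplicate and averaged.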

Heart [3] = assay: Cardiotoxicity in Langendorff-perfused Sprague-Dawley rat heart assessed as effect on HR at 0.01 uM by ECG analysis (reference value: 235.7 +/-8.3 bpm); assay type: toxicity, tissue-based
Heart [4] = assay: Cardiotoxicity in Langendorff-perfused Sprague-Dawley rat heart assessed as effect on HR at 1 uM by ECG analysis (reference value: 235.7 +/-8.3 bpm); assay type: toxicity, tissue-based
Heart [5] = assay: Cardiotoxicity in Langendorff-perfused Sprague-Dawley rat heart assessed as effect on QTc interval time at 0.01 uM by ECG analysis (reference value: 150.5 +/-5.5 milliseconds); assay type: toxicity, tissue-based
Heart [6] = assay: Cardiotoxicity in Langendorff-perfused Sprague-Dawley rat heart assessed as effect on QRS interval time at 1 uM by ECG analysis (reference value: 15.2 +/-0.2 milliseconds); assay type: toxicity, tissue-based
Heart [7] = assay: Cardiotoxicity in Langendorff-perfused Sprague-Dawley rat heart assessed as effect on PQ interval time at 0.1 uM by ECG analysis (reference value: 43.6 +/-2.5 milliseconds); assay type: toxicity, tissue-based
Heart [8] = assay: Cardiotoxicity in Langendorff-perfused Sprague-Dawley rat heart assessed as effect on PQ interval time at 0.01 uM by ECG analysis (reference value: 43.6 +/-2.5 milliseconds); assay type: toxicity, tissue-based
[9] = Toxicity in zebra fish embryo at 50 uM […]; set-up: species or system Danio rerio; conditions: zebrafish
Summary of the method: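 Wildtype Tübingen zebrafish larvae reared at 28.5 °C (14 h light/10 h dark) in embryo medium with methylene blue. From 3 days old, exposed for 2 days to 1, 10, 25, 50 or 100 µM in embryo medium, or 0.1% DMSO vehicle. 4 larvae per well in 400 µL, 8 larvae per group. Larvae scored for swim bladder inflation and cardiac edema.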

Homo sapiens = organism: Homo sapiens; assay: Antifibrotic activity in TGF-beta1-induced human Lung parenchyma assessed as inhibition of collagen 1 mRNA expression at 4.1 uM incubated upto 7 days by qRT-PCR analysis; assay type: functional; conditions: time <= 7.0 day
Summary of the method: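 Human lung parenchyma pieces (2 mm³) cultured in DMEM with TGF-β1 (10 ng/mL) plus compound at 0.41 or 4.1 μM or vehicle (0.1% DMSO). Tissue collected on day 7, homogenized, total RNA purified, then qRT-PCR for HDAC6, collagen I, collagen III, αSMA and fibronectin. Relative expression by the 2^-Ct method; n=3, paired t test.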

NIH3T3 = assay: Cytotoxicity in mouse NIH3T3 cells assessed as reduction in cell viability at 5 uM incubated for 24 hrs by neutral red uptake method based UV/visible spectrophotometer analysis; assay type: toxicity; conditions: nih3t3, 24 h
Summary of the method: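 NIH3T3 fibroblasts grown in DMEM with 10% FCS, L-glutamine/pen-strep and non-essential amino acids at 37 °C, 5% CO2. Monolayers exposed 24 h to compound diluted from a DMSO stock into medium. Neutral Red medium then added for 3 h at 37 °C. Dye extracted with acetic acid/ethanol desorb solution and absorbance read at 540 nm. Student's t-test, p<0.05.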

Structure (SMILES)	t1/2 [1] [min]	solubility [2] [µM]	Activity (Heart [3]) [bpm]	Activity (Heart [4]) [bpm]	Time (Heart [5]) [ms]	Time (Heart [6]) [ms]	Time (Heart [7]) [ms]	Time (Heart [8]) [ms]	Activity [9]	Activity (Homo sapiens)	Activity (NIH3T3) [%]
CN1CCC2(CC1)c1ccccc1N(Cc1ccc(C(=O)NO)cc1)C2c1ccccc1F (racemic)	51.68	285 (≈ 127 µg/mL)									
CC1(C)c2ccccc2N(Cc2ccc(C(=O)NO)cc2)C1c1cccnc1 (racemic)			235.4	235.4	154.6	15.8	44.6	44.1	Non-Toxic	Active	98
